Data as given in ChEMBL document CHEMBL1139492, “Structure-activity relationships and effects on neuroactive steroid synthesis in a series of 2-phenylimidazo[1,2-a]pyridineacetamide peripheral benzodiazepine receptors ligands” (J Med Chem, 2005).

What was measured:
Translocator protein [1] = target: T1, Translocator protein (Rattus norvegicus, UniProt P16257); experiment: Inhibitory concentration against peripheral benzodiazepine receptor of rat ovary; format: tissue-based, Female gonad
In short: (§1)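 Rat tissue (cerebral cortex, ovary) homogenised in 50 vol PBS pH 7.4 at 4 °C, spun at 40 000g for 30 min, washed, resuspended in 10 vol PBS. […] Filtration on polyethyleneimine-soaked GF/B filters, scintillation counting. […] Means of three experiments in duplicate; Ki reported.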

Rattus norvegicus [2] = experiment: Effect of the 25 mg/kg compound on 3-alpha,5alpha-THPROG concentration in rat cerebral cortex after 30 min of intraperitoneal administration; format: functional, organism-based; parameters: dose 25 mg/kg
In short: (§2)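 Male Sprague–Dawley rats, about 60 days old, given 25 mg/kg ip in saline with three drops Tween 80 per 5 mL, 0.3 mL/100 g; sampled 30 min later. Brain taken after focused microwave irradiation of the head, plasma after guillotine. Cortex and plasma extracted with ethyl acetate; steroids measured by radioimmunoassay. Results in ng/g tissue, at least eight rats per group, compared with vehicle-treated rats.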

Translocator protein [3] = target: T1, Translocator protein; experiment: Displacement of [3H]-PK11195 from peripheral benzodiazepine receptor of rat ovary; format: tissue-based, Female gonad; in short: as §1
Translocator protein [4] = target: T1, Translocator protein; experiment: Displacement of [3H]PK11195 from peripheral benzodiazepine receptor of rat cerebral cortex; format: tissue-based; in short: as §1
Rattus norvegicus [5] = experiment: Effect of the 25 mg/kg compound on 3-alpha,5alpha-THDOC concentration in rat cerebral cortex after 30 min of intraperitoneal administration; format: functional, organism-based; parameters: dose 25 mg/kg; in short: as §2
Rattus norvegicus [6] = experiment: Effect of the 25 mg/kg compound on 3-alpha,5alpha-THDOC concentration in rat plasma after 30 min of intraperitoneal administration; format: functional, organism-based; parameters: dose 25 mg/kg; in short: as §2
Rattus norvegicus [7] = experiment: Effect of the 25 mg/kg compound on progesterone concentration in rat plasma after 30 min of intraperitoneal administration; format: functional, organism-based; parameters: dose 25 mg/kg; in short: as §2
Rattus norvegicus [8] = experiment: Effect of the 25 mg/kg compound on progesterone concentration in rat cerebral cortex after 30 min of intraperitoneal administration; format: functional, organism-based; parameters: dose 25 mg/kg; in short: as §2
[9] = target: GABA-A receptor; anion channel; experiment: Inhibitory concentration of central benzodiazepine GABA-A receptor of rat cerebral cortex; format: tissue-based
In short: (§3)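 Rat cerebral cortex homogenised in 50 vol ice-cold 50 mM Tris-HCl pH 7.4, spun twice at 20 000g for 10 min. Membranes (0.4–0.5 mg protein) incubated with [3H]flunitrazepam for 60 min at 0 °C. Rapid filtration on GF/B filters, scintillation counting. Nonspecific binding with 5 μM diazepam. Means of three experiments in duplicate; Ki reported.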

[10] = target: Benzodiazepine receptors; peripheral & central (Rattus norvegicus) (UniProt O09028+P15431+P18506+P18508+P19969+P20236+P23574+P23576+P28471+P28473+P30191+P62813+P63079+P63138+Q91ZM7+Q9ES14+P16257); experiment: Ratio of inhibition for peripheral benzodiazepine receptor of rat ovary and central benzodiazepine GABA-A receptor; format: tissue-based; parameters: scale not given here; conditions: Female gonad
Rattus norvegicus [11] = experiment: Effect of the 25 mg/kg compound on 3-alpha,5alpha-THPROG concentration in rat plasma after 30 min of intraperitoneal administration; format: functional, organism-based; parameters: dose 25 mg/kg; in short: as §2
Translocator protein [12] = target: T1, Translocator protein; experiment: Inhibitory concentration against peripheral benzodiazepine receptor of rat cerebral cortex; format: tissue-based; in short: as §1
[13] = target: GABA-A receptor; anion channel; experiment: Displacement of [3H]flunitrazepam from central benzodiazepine GABA-A receptor of rat cerebral cortex; format: tissue-based; in short: as §3

T1 sequence (P16257 whole entry, looked up): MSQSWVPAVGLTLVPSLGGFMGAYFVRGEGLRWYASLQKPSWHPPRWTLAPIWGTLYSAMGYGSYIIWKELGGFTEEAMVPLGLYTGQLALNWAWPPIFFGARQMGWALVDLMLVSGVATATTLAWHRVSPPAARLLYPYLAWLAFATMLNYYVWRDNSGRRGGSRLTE

SMILES | IC50 (Translocator protein [1]) [nM] | Concentration (Rattus norvegicus [2]) [ng/g] | Ki (Translocator protein [3]) [nM] | Ki (Translocator protein [4]) [nM] | Concentration (Rattus norvegicus [5]) [ng/g] | Concentration (Rattus norvegicus [6]) [ng/mL] | Concentration (Rattus norvegicus [7]) [ng/mL] | Concentration (Rattus norvegicus [8]) [ng/g] | pIC50 [9] | Selectivity index [10] | Concentration (Rattus norvegicus [11]) [ng/mL] | IC50 (Translocator protein [12]) [nM] | Ki [13] [nM]
C=CCN(CC=C)C(=O)Cc1c(-c2ccc(Cl)cc2)nc2c(Cl)cc(Cl)cn12 | 5.6 | 8.6 | 4.06 | 4.77 | 3.2 | 9 | 12.2 | 11.5 | 5 | 3.25 | 18.1 | 8.09 | 7750
CCCCN(C)C(=O)Cc1c(-c2ccc(Cl)cc2)nc2c(Cl)cc(Cl)cn12 | 3.3 | 7.4 | 2.46 | 0.302 | 3.9 | 8.1 | 14.9 | 8.9 | 5 | 3.48 | 16.2 | 0.45 | 6880
CN(C(=O)Cc1c(-c2ccc(Cl)cc2)nc2c(Cl)cc(Cl)cn12)c1ccccc1 | 1.7 | 7.4 | 1.27 | 0.203 | 2.8 | 8.3 | 13.9 | 7.2 | 5 | 3.77 | 20.3 | 0.33 | 6880
CCCCN(C(=O)Cc1c(-c2ccccc2)nc2c(Cl)cc(Cl)cn12)c1ccccc1 | 4.6 | 16.3 | 3.5 | 6.78 | 2.6 | 8.9 | 17.3 | 5.8 | 5 | 3.34 | 21.3 | 11.5 | 6880
O=C(Cc1c(-c2ccc(Cl)cc2)nc2c(Cl)cc(Cl)cn12)N1CCCCC1 | 92 | 7.3 | 65.4 | 3.05 | 2.9 | 9.6 | 12.2 | 7.8 | 5 | 2.04 | 19.4 | 5 | 7590
